SIRT5 block: blocks human SIRT5 desuccinylation of peptide. 1.1% of 330,000 active. Purified SirT5, succinyl-peptide AMC, trypsin-coupled fluorescence. inhibition, % at 15 µM; in the data active = inhibition above about 15%; inconclusive = no clear call, values can overlap the other calls
Target sequence (Q9NXA8 whole entry, looked up): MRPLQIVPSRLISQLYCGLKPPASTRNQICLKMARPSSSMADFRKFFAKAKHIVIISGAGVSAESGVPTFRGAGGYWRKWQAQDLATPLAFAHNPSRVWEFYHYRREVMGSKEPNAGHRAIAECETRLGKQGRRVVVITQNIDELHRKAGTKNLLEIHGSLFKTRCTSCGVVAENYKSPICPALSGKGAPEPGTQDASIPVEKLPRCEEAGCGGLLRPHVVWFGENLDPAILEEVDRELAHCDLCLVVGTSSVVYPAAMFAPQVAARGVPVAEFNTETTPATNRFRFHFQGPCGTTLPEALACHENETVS
E-sel inducer: induces E-selectin expression in human endothelial cells | activation, % at 7.58 µM | AID 686992 | P16581 | 0.37% of 260,000 active | HUVEC E-selectin immunofluorescence imaging; normalized: neutral wells 0, TNF-alpha wells 100;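 active = mean E-selectin-positive cell signal at least 10% of the positive control, reached in at least 60% of replicates, without over 20% cell loss; inconclusive = no rule given, readout overlaps actives, possibly toxicity-flagged; inactive = the rest, including those meeting only one limit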
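Test system: HUVEC | Signal: Immunofluorescence imaging | Read-out: Percent E-selectin-positive cells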
DENV2 CPE rescue: inhibitors of DENV2 cytopathic effect; DENV2-infected cells, cytopathic effect rescue, plate reader; CPE inhibition, % at 9.99 µM; 1.7% of 350,000 active; AID 651640; in the data active = CPE inhibition above about 20%, passing the limit was not always enough; inconclusive = no clear call, values can overlap the other calls; tested in BHK-21 cells;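 note: 0% = median of neutral control wells and 100% = median of positive control wells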
An asterisk follows results filed as active; ? = inconclusive; . = not tested or not shown. In the library only some 2.8% were active in any assay of this set; here they are far more common.

SMILES | SIRT5 block | E-sel inducer | DENV2 CPE rescue
C[C@H](CO)N1C[C@H](C)[C@@H](CN(C)C)Oc2ccc(NC(=O)CCCN(C)C)cc2CC1=O | -0.6 | 204.1* | 15.1
C[C@H]1CCCCO[C@H](CN(C)S(=O)(=O)c2cn(C)cn2)[C@@H](C)CN([C@@H](C)CO)C(=O)c2cc(NC(=O)CCC(F)(F)F)ccc2O1 | -1.6 | -0.1 | 6.0
COc1ccc(S(=O)(=O)N(C)C[C@@H]2Oc3cc(C4=CCCC4)ccc3S(=O)(=O)N([C@@H](C)CO)C[C@H]2C)cc1 | 9.6 | 0.4 | 3.0
C[C@H]1CN([C@@H](C)CO)S(=O)(=O)c2ccc(/C=C/c3ccccc3)cc2O[C@H]1CN(C)C(=O)NC1CCCC1 | 19.1* | -2.0 | ?
CCCNC(=O)C[C@@H]1C[C@H]2c3cc(NC(=O)Nc4ccc(F)cc4)ccc3O[C@H]2[C@H](CO)O1 | 0.6 | 0.0 | 1.2
C[C@@H]1CN([C@H](C)CO)S(=O)(=O)c2ccc(-c3ccc(F)cc3)cc2O[C@H]1CN(C)C(=O)C1CC1 | . | -0.3 | .
Cc1ccc(S(N)(=O)=O)cc1 | . | . | 51.9*
CO[C@H]1CN(C)C(=O)c2ccc(NC(=O)C3CC3)cc2OC[C@@H](C)N(Cc2ccccc2)C[C@@H]1C | 10.2 | 0.0 | -6.7
C[C@@H]1CCCCO[C@H](CN(C)C(=O)Nc2ccc(C(F)(F)F)cc2)[C@H](C)CN([C@H](C)CO)C(=O)c2cc(NS(=O)(=O)c3ccc(F)cc3)ccc2O1 | 6.8 | . | 70.9*
CC(C)NC(=O)N(C)C[C@H]1OCCCC[C@H](C)Oc2ccc(NC(=O)NC3CCCCC3)cc2C(=O)N([C@@H](C)CO)C[C@H]1C | -0.1 | -0.1 | -2.5
O=C(Cn1ccc2cc(S(=O)(=O)N3CCCCC3)ccc21)NCc1ccccc1F | -0.5 | . | 7.2
CCCC(=O)OC[C@H]1CN(C2CCCC2)S(=O)(=O)c2c(F)cccc2O1 | 5.9 | -0.1 | 49.0*
C[C@H]1CN([C@@H](C)CO)C(=O)c2cc(NC(=O)NC3CCCCC3)ccc2O[C@H]1CN(C)CC1CCCCC1 | -2.1 | . | -5.7
CN(Cc1ccsc1)C(=O)CCc1nnc(CCCc2ccccc2)o1 | -1.5 | 27.3* | 1.9
O=C(COC(=O)c1n[nH]c(=O)c2ccccc12)Nc1ccccc1 | 18.8* | 3.2 | -6.1
COc1ccc(NC(=O)c2cc(S(=O)(=O)N3CCCC3)c[nH]2)cc1 | 2.1 | 0.0 | ?
CNC(=S)N/N=C/c1ccc(-c2cccc(C(=O)O)c2)o1 | . | 2.2 | -8.3
CCCN1[C@@H]2c3ccc(C4=CCCC4)c(=O)n3C[C@@H]2[C@@H](CO)[C@@H]1C(=O)OC | 11.4 | -0.6 | -4.6
C[C@@H]1CN([C@@H](C)CO)C(=O)c2ccccc2-c2ccccc2CO[C@H]1CN(C)C(=O)c1cc(Cl)cc(Cl)c1 | 3.4 | 0.8 | -5.9
C[C@@H]1CN([C@H](C)CO)C(=O)Cc2cc(NC(=O)Nc3ccc(F)cc3)ccc2O[C@@H]1CN(C)C | -4.4 | . | 9.0
COc1ccc(NC(=O)N[C@@H]2CC[C@H](CCNC(=O)c3cc(Cl)cc(Cl)c3)O[C@H]2CO)cc1 | 2.2 | -2.3 | 0.4
CO[C@@H]1CN(C)C(=O)c2cc(NC(=O)Nc3ccccc3)ccc2OC[C@@H](C)N(CC2CC2)C[C@H]1C | -2.6 | -0.2 | -1.4
CCCNC(=O)C1(C)CCN(Cc2noc(-c3ccccc3OC)n2)C1 (stereo unspecified) | -1.7 | -0.1 | -4.4
O=C(NC(Cc1ccccc1)C(=O)NC1CC1)OCc1ccccc1 (stereo unspecified) | -2.5 | -0.5 | -2.0
COc1ccc(NC(=O)Nc2ccc3c(c2)C(=O)N([C@@H](C)CO)C[C@@H](C)[C@@H](CN(C)C(=O)Nc2ccc(OC)cc2)O3)cc1 | 1.4 | 0.0 | 25.7*
SMILES | SIRT5 block | E-sel inducer | DENV2 CPE rescue
COc1ccc(NC(=O)Nc2cccc3c2O[C@@H](CN(C)Cc2ccc(C(F)(F)F)cc2)[C@@H](C)CN([C@H](C)CO)C3=O)cc1 | 21.4* | -0.3 | 10.5
CC(=O)Nc1ccc2c(c1)C(=O)N(C)[C@H]1CC[C@H](CC(=O)N3CCc4ccccc4C3)O[C@H]1CO2 | . | 0.0 | -1.1
CCCNC(=O)[C@H]1[C@H](CO)[C@H]2Cn3c(ccc(-c4cccnc4)c3=O)[C@H]2N1Cc1cocn1 | -7.1 | -0.9 | -7.6
NS(=O)(=O)c1ccc(NC(=O)Nc2ccc(S(N)(=O)=O)cc2)cc1 | 15.1* | . | -3.7
C/C=C/c1ccc2c(c1)O[C@H](CN(C)CC1CC1)[C@H](C)CN([C@H](C)CO)S2(=O)=O | . | -0.2 | .
OCC[C@H]1C[C@@H](O)[C@H](O)[C@@]2(CCc3ccccc3CO2)O1 | -6.7 | 0.8 | 48.0*
CC1(C)Cc2ccccc2-c2nc3n(c(=O)c21)CCS3 | -0.8 | 77.4* | 1.7
CC(=O)N(C)C[C@H]1Oc2cc(-c3ccncc3)ccc2S(=O)(=O)N([C@H](C)CO)C[C@@H]1C | -2.8 | 0.3 | 18.6
CO[C@H]1CN(C)C(=O)c2cc(NC(=O)CC(F)(F)F)ccc2OC[C@H](C)N(C(=O)C2CCOCC2)C[C@@H]1C | -4.6 | -0.1 | 26.8*
O=C(c1cccc(Cl)c1)N1CCC2(CC1)NCCc1[nH]cnc12 | 4.8 | . | 27.1*
C[C@H]1CN([C@@H](C)CO)S(=O)(=O)c2ccc(-c3ccc(C#N)cc3)cc2O[C@H]1CN(C)C | -2.7 | ? | -5.8
O=C(C1CCCC1)N1C[C@@H]2[C@H](c3ccccc31)[C@@H](CO)N2C(=O)Cc1ccccn1 | 3.1 | -0.1 | 33.6*
COc1cccc(-c2ccc3n(c2=O)C[C@@H]2[C@@H](CO)[C@H](C(=O)N(C)C)[C@H]3N2CC2CC2)c1 | -8.3 | 1.1 | 5.0
C[C@@H]1CN([C@@H](C)CO)C(=O)Cc2cc(NS(=O)(=O)c3cccs3)ccc2O[C@@H]1CN(C)Cc1ccccc1 | 0.9 | 0.1 | -4.3
COc1ccc2c3c(n(C)c2c1)[C@@H](CO)N(C(=O)Nc1ccc(F)cc1)CC31CCN(S(=O)(=O)c2cccc(C)c2)CC1 | 13.2 | 0.0 | -2.9
CCCn1c(CN2CCN(C(=O)OCC)CC2)nc2cc(NC(=O)C(C)C)ccc21 | 3.0 | 0.3 | 1.7
Cc1ccc(-c2ccc([C@@H]3[C@H]4CN(C(=O)c5cccnc5)CC(=O)N4[C@H]3CO)cc2)cc1 | -0.6 | -0.4 | 4.9
C[C@H]1CN([C@@H](C)CO)C(=O)c2cc(-c3ccc(F)cc3)cnc2O[C@H]1CN(C)C(=O)c1ccccc1F | -5.8 | -0.6 | -11.1
CNc1cccc(-c2ccccc2C(C)=O)n1 | -0.4 | -0.1 | 8.5
C[C@H](CO)N1C[C@H](C)[C@H](CN(C)C(=O)NC2CCCCC2)Oc2cc(/C=C/c3ccccc3)ccc2S1(=O)=O | 24.9* | . | 0.9
COc1ccc(-c2ccc([C@H]3[C@H]4CN(C(=O)C5CCC5)CC(=O)N4[C@H]3CO)cc2)cc1 | -2.0 | 0.0 | -10.8

Compound activity from PubChem.
